In ChEMBL document CHEMBL5303300, “EUbOPEN Chemogenomics Library - Multiplex” (2023):
“And” between values parts separate entries of the source, which are not always exact repeats. Identical values can stand only once.

Tested on: HEK-293T
Experiment: Multiplex assay against HEK293T
Assay type: toxicity, cell-based
Settings: human, number of replicates 2
In short: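 Cells were classed with CellPathfinder machine-learning gating, first as Hoechst high-intensity objects or normal cells, then (normal cells) as healthy, pyknosed or fragmented nuclei, and finally (pyknosed cells) as mitotic or apoptotic. Staining of live cells at seeding used Hoechst33342, BioTracker Green Microtubule Cytoskeleton Dye, MitoTracker Red and Annexin V Alexa Fluor 680, with imaging on a CQ1 microscope at 37°C and 5% CO2 after compound addition. Tubulin, mitochondrial-mass and membrane-permeability phenotypes are per cents of healthy-nucleus cells.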

[1] = 12 h, 1 µM, compound concentration 1 uM
[2] = 12 h, 10 µM, compound concentration 10 uM
[3] = 24 h, 1 µM, compound concentration 1 uM
[4] = 24 h, 10 µM, compound concentration 10 uM
[5] = 48 h, 1 µM, compound concentration 1 uM
[6] = 48 h, 10 µM, compound concentration 10 uM

CN(C)C/C=C/C(=O)Nc1ccc(C(=O)Nc2cccc(Nc3ncc(Cl)c(-c4c[nH]c5ccccc45)n3)c2)cc1
Population Apoptotic (%) [1]: 42% and 60%
Population Fragmented Nuclei (%) [1]: 2% and 4%
Population Healthy Nuclei (%) [1]: 51% and 52%
Population Hoechst High Intensity Objects (%) [1]: 23% and 21%
Population Membrane Permeable-Phenotype (%) [1]: 9% and 14%
Population Mitochondria Different-Phenotype (%) [1]: 37% and 41%
Population Mitotic Cells (%) [1]: 57% and 40%
Population Normal (%) [1]: 76% and 78%
Population Pyknosed Nuclei (%) [1]: 46% and 43%
Population Tubulin-Different-Phenotype (%) [1]: 89% and 83%
Total Cell Count [1]: 442 and 379
Population Apoptotic (%) [2]: 52% and 73%
Population Fragmented Nuclei (%) [2]: 3% and 2%
Population Healthy Nuclei (%) [2]: 61% and 57%
Population Hoechst High Intensity Objects (%) [2]: 17% and 19%
Population Membrane Permeable-Phenotype (%) [2]: 10% and 5%
Population Mitochondria Different-Phenotype (%) [2]: 26% and 31%
Population Mitotic Cells (%) [2]: 47% and 26%
Population Normal (%) [2]: 82% and 80%
Population Pyknosed Nuclei (%) [2]: 35% and 40%
Population Tubulin-Different-Phenotype (%) [2]: 91% and 95%
Total Cell Count [2]: 459 and 452
Population Apoptotic (%) [3]: 61% and 75%
Population Fragmented Nuclei (%) [3]: 4% and 5%
Population Healthy Nuclei (%) [3]: 43% and 50%
Population Hoechst High Intensity Objects (%) [3]: 24% and 23%
Population Membrane Permeable-Phenotype (%) [3]: 10% and 5%
Population Mitochondria Different-Phenotype (%) [3]: 44% and 45%
Population Mitotic Cells (%) [3]: 38% and 24%
Population Normal (%) [3]: 75% and 76%
Population Pyknosed Nuclei (%) [3]: 51% and 43%
Population Tubulin-Different-Phenotype (%) [3]: 84% and 77%
Total Cell Count [3]: 394 and 349
Population Apoptotic (%) [4]: 67% and 83%
Population Fragmented Nuclei (%) [4]: 6% and 4%
Population Healthy Nuclei (%) [4]: 49% and 46%
Population Hoechst High Intensity Objects (%) [4]: 19% and 20%
Population Membrane Permeable-Phenotype (%) [4]: 9% and 3%
Population Mitochondria Different-Phenotype (%) [4]: 22% and 35%
Population Mitotic Cells (%) [4]: 32% and 16%
Population Normal (%) [4]: 80% and 79%
Population Pyknosed Nuclei (%) [4]: 43% and 48%
Population Tubulin-Different-Phenotype (%) [4]: 87% and 94%
Total Cell Count [4]: 472 and 454
Population Apoptotic (%) [5]: 79% and 73%
Population Fragmented Nuclei (%) [5]: 8% and 7%
Population Healthy Nuclei (%) [5]: 49% and 42%
Population Hoechst High Intensity Objects (%) [5]: 20% and 22%
Population Membrane Permeable-Phenotype (%) [5]: 3% and 7%
Population Mitochondria Different-Phenotype (%) [5]: 43% and 55%
Population Mitotic Cells (%) [5]: 20% and 26%
Population Normal (%) [5]: 79% and 77%
Population Pyknosed Nuclei (%) [5]: 42% and 49%
Population Tubulin-Different-Phenotype (%) [5]: 63% and 74%
Total Cell Count [5]: 354 and 385
Population Apoptotic (%) [6]: 79% and 85%
Population Fragmented Nuclei (%) [6]: 8% and 7%
Population Healthy Nuclei (%) [6]: 36% and 31%
Population Hoechst High Intensity Objects (%) [6]: 21% and 19%
Population Membrane Permeable-Phenotype (%) [6]: 7% and 3%
Population Mitochondria Different-Phenotype (%) [6]: 33% and 41%
Population Mitotic Cells (%) [6]: 20% and 14%
Population Normal (%) [6]: 78% and 80%
Population Pyknosed Nuclei (%) [6]: 54% and 60%
Population Tubulin-Different-Phenotype (%) [6]: 82% and 97%
Total Cell Count [6]: 449 and 445

COc1cccc(Cn2cc(C(=O)Nc3ccc(C)c(S(=O)(=O)N4CCOCC4)c3)c(-c3ccc(C)cc3)n2)c1
Population Apoptotic (%) [1]: 39% and 54%
Population Fragmented Nuclei (%) [1]: 2%
Population Healthy Nuclei (%) [1]: 81% and 84%
Population Hoechst High Intensity Objects (%) [1]: 5% and 4%
Population Membrane Permeable-Phenotype (%) [1]: 6% and 4%
Population Mitochondria Different-Phenotype (%) [1]: 25% and 22%
Population Mitotic Cells (%) [1]: 60% and 45%
Population Normal (%) [1]: 94% and 95%
Population Pyknosed Nuclei (%) [1]: 15% and 12%
Population Tubulin-Different-Phenotype (%) [1]: 76%
Total Cell Count [1]: 633 and 601
Population Apoptotic (%) [2]: 35% and 56%
Population Fragmented Nuclei (%) [2]: 1% and 3%
Population Healthy Nuclei (%) [2]: 83%
Population Hoechst High Intensity Objects (%) [2]: 6% and 7%
Population Membrane Permeable-Phenotype (%) [2]: 21% and 19%
Population Mitochondria Different-Phenotype (%) [2]: 24% and 26%
Population Mitotic Cells (%) [2]: 64% and 43%
Population Normal (%) [2]: 93% and 92%
Population Pyknosed Nuclei (%) [2]: 14% and 13%
Population Tubulin-Different-Phenotype (%) [2]: 84% and 87%
Total Cell Count [2]: 611 and 568
Population Apoptotic (%) [3]: 46% and 42%
Population Fragmented Nuclei (%) [3]: 5% and 4%
Population Healthy Nuclei (%) [3]: 84% and 87%
Population Hoechst High Intensity Objects (%) [3]: 9% and 6%
Population Membrane Permeable-Phenotype (%) [3]: 5% and 6%
Population Mitochondria Different-Phenotype (%) [3]: 13% and 12%
Population Mitotic Cells (%) [3]: 53% and 57%
Population Normal (%) [3]: 90% and 93%
Population Pyknosed Nuclei (%) [3]: 9% and 8%
Population Tubulin-Different-Phenotype (%) [3]: 59%
Total Cell Count [3]: 851 and 807
Population Apoptotic (%) [4]: 34% and 50%
Population Fragmented Nuclei (%) [4]: 3% and 2%
Population Healthy Nuclei (%) [4]: 81% and 83%
Population Hoechst High Intensity Objects (%) [4]: 8%
Population Membrane Permeable-Phenotype (%) [4]: 19% and 22%
Population Mitochondria Different-Phenotype (%) [4]: 21% and 22%
Population Mitotic Cells (%) [4]: 65% and 50%
Population Normal (%) [4]: 91%
Population Pyknosed Nuclei (%) [4]: 15% and 13%
Population Tubulin-Different-Phenotype (%) [4]: 90%
Total Cell Count [4]: 684 and 610
Population Apoptotic (%) [5]: 27% and 29%
Population Fragmented Nuclei (%) [5]: 8%
Population Healthy Nuclei (%) [5]: 87% and 85%
Population Hoechst High Intensity Objects (%) [5]: 9%
Population Membrane Permeable-Phenotype (%) [5]: 7%
Population Mitochondria Different-Phenotype (%) [5]: 3% and 4%
Population Mitotic Cells (%) [5]: 72% and 70%
Population Normal (%) [5]: 90%
Population Pyknosed Nuclei (%) [5]: 4% and 5%
Population Tubulin-Different-Phenotype (%) [5]: 39% and 45%
Total Cell Count [5]: 1564 and 1391
Population Apoptotic (%) [6]: 23% and 62%
Population Fragmented Nuclei (%) [6]: 5%
Population Healthy Nuclei (%) [6]: 86% and 83%
Population Hoechst High Intensity Objects (%) [6]: 9%
Population Membrane Permeable-Phenotype (%) [6]: 26% and 27%
Population Mitochondria Different-Phenotype (%) [6]: 13% and 12%
Population Mitotic Cells (%) [6]: 76% and 37%
Population Normal (%) [6]: 90%
Population Pyknosed Nuclei (%) [6]: 7% and 10%
Population Tubulin-Different-Phenotype (%) [6]: 87% and 91%
Total Cell Count [6]: 752 and 689
